ChEMBL document CHEMBL2062460, “Disubstituted thiourea derivatives and their activity on CNS: synthesis and biological evaluation” (Eur J Med Chem, 2012)
≈ marks a conversion by molar mass, not a printed value. Calls of active or inactive are those of the source. No cut-off for these calls is given here.

Tests used:
Enterococcus hirae = assay: Antibacterial activity against Enterococcus hirae ATCC 10541 after 18 hrs by twofold serial agar dilution technique; type: functional; conditions: ATCC 10541, 18 h
[1] = system: Staphylococcus epidermidis; assay: Antibacterial activity against methicillin-resistant Staphylococcus epidermidis clinical isolate 317/08 after 18 hrs by twofold serial agar dilution technique; type: functional; conditions: clinical isolate 317/08, 18 h
Summary of the method: (§1)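 Clinical isolates came from patients in Warsaw Medical University Hospitals and were classed as methicillin-susceptible or -resistant. MIC was determined by twofold serial agar dilution on Mueller–Hinton II agar (CLSI), 3.125–400 µg/mL in agar, with compounds in methanol or DMSO. Inoculum was 10^4 CFU/mL and plates were read after 18 h at 35 °C.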

[2] = system: Staphylococcus epidermidis; assay: Antibacterial activity against Staphylococcus epidermidis ATCC 12228 after 18 hrs by twofold serial agar dilution technique; type: functional; conditions: ATCC 12228, 18 h
Summary of the method: (§2)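 Twofold serial agar dilution on Mueller–Hinton II agar, following CLSI guidelines. Compounds were dissolved in methanol or DMSO and tested at final agar concentrations of 3.125–400 µg/mL. Final inoculum was 10^4 CFU/mL.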

Staphylococcus aureus [3] = assay: Antibacterial activity against Staphylococcus aureus ATCC 6538 at 400 ug/disc after 18 hrs by disc diffusion method; type: functional
Summary of the method: (§3)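 Disc diffusion per CLSI on Mueller–Hinton II agar; 9 mm paper discs loaded from methanol or DMSO solutions to 400 µg per disc, dried; growth inhibition zone diameter read after 18 h at 35 °C.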

Pseudomonas aeruginosa [4] = assay: Antibacterial activity against Pseudomonas aeruginosa ATCC 15442 at 400 ug/disc after 18 hrs by disc diffusion method; type: functional, organism-based; summary of the method: as §3
Staphylococcus aureus [5] = assay: Antibacterial activity against methicillin-susceptible Staphylococcus aureus clinical isolate 369/09 after 18 hrs by twofold serial agar dilution technique; type: functional; conditions: clinical isolate 369/09, 18 h; summary of the method: as §1
Escherichia coli [6] = assay: Antibacterial activity against Escherichia coli ATCC 25922 at 400 ug/disc after 18 hrs by disc diffusion method; type: functional, organism-based; summary of the method: as §3
Staphylococcus aureus [7] = assay: Antibacterial activity against methicillin-susceptible Staphylococcus aureus clinical isolate 261/08 after 18 hrs by twofold serial agar dilution technique; type: functional; conditions: clinical isolate 261/08, 18 h; summary of the method: as §1
Staphylococcus aureus [8] = assay: Antibacterial activity against methicillin-resistant Staphylococcus aureus clinical isolate 356/09 after 18 hrs by twofold serial agar dilution technique; type: functional; conditions: clinical isolate 356/09, 18 h; summary of the method: as §1
Micrococcus luteus = assay: Antibacterial activity against Micrococcus luteus ATCC 9341 after 18 hrs by twofold serial agar dilution technique; type: functional; conditions: ATCC 9341, 18 h
Staphylococcus aureus [9] = assay: Antibacterial activity against methicillin-susceptible Staphylococcus aureus clinical isolate 269/08 after 18 hrs by twofold serial agar dilution technique; type: functional; conditions: clinical isolate 269/08, 18 h; summary of the method: as §1
[10] = system: Staphylococcus epidermidis; assay: Antibacterial activity against methicillin-resistant Staphylococcus epidermidis clinical isolate 343/09 after 18 hrs by twofold serial agar dilution technique; type: functional; conditions: clinical isolate 343/09, 18 h; summary of the method: as §1
Candida albicans [11] = assay: Antifungal activity against Candida albicans ATCC 10231 at 400 ug/disc after 18 hrs by disc diffusion method; type: functional, organism-based
Summary of the method: (§4)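 Yeasts tested by disc diffusion (CLSI) on RPMI agar with 2% glucose; 9 mm paper discs bearing 400 µg compound from methanol or DMSO solution; inhibition zone diameter read after 18 h at 35 °C.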

[12] = system: Staphylococcus epidermidis; assay: Antibacterial activity against methicillin-resistant Staphylococcus epidermidis clinical isolate 311/08 after 18 hrs by twofold serial agar dilution technique; type: functional; conditions: clinical isolate 311/08, 18 h; summary of the method: as §1
Staphylococcus aureus [13] = assay: Antibacterial activity against methicillin-susceptible Staphylococcus aureus clinical isolate 339/09 after 18 hrs by twofold serial agar dilution technique; type: functional; conditions: clinical isolate 339/09, 18 h; summary of the method: as §1
Staphylococcus aureus [14] = assay: Antibacterial activity against Staphylococcus aureus ATCC 29213 after 18 hrs by twofold serial agar dilution technique; type: functional; conditions: ATCC 29213, 18 h; summary of the method: as §2
Pseudomonas aeruginosa [15] = assay: Antibacterial activity against Pseudomonas aeruginosa NCTC 6749 at 400 ug/disc after 18 hrs by disc diffusion method; type: functional, organism-based; summary of the method: as §3
Staphylococcus aureus [16] = assay: Antibacterial activity against methicillin-resistant Staphylococcus aureus clinical isolate 275/08 after 18 hrs by twofold serial agar dilution technique; type: functional; conditions: clinical isolate 275/08, 18 h; summary of the method: as §1
Candida albicans [17] = assay: Antifungal activity against Candida albicans ATCC 90028 at 400 ug/disc after 18 hrs by disc diffusion method; type: functional, organism-based; summary of the method: as §4
Candida parapsilosis = assay: Antifungal activity against Candida parapsilosis ATCC 22019 at 400 ug/disc after 18 hrs by disc diffusion method; type: functional, organism-based; summary of the method: as §4
Staphylococcus aureus [18] = assay: Antibacterial activity against methicillin-resistant Staphylococcus aureus clinical isolate 329/08 after 18 hrs by twofold serial agar dilution technique; type: functional; conditions: clinical isolate 329/08, 18 h; summary of the method: as §1
[19] = system: Staphylococcus epidermidis; assay: Antibacterial activity against Staphylococcus epidermidis ATCC 12228 at 400 ug/disc after 18 hrs by disc diffusion method; type: functional; conditions: ATCC 12228, 18 h, read-out: DIZ; summary of the method: as §3
[20] = system: Staphylococcus epidermidis; assay: Antibacterial activity against methicillin-resistant Staphylococcus epidermidis clinical isolate 377/09 after 18 hrs by twofold serial agar dilution technique; type: functional; conditions: clinical isolate 377/09, 18 h; summary of the method: as §1
Escherichia coli [21] = assay: Antibacterial activity against Escherichia coli ATCC 10538 at 400 ug/disc after 18 hrs by disc diffusion method; type: functional, organism-based; summary of the method: as §3
Pseudomonas aeruginosa [22] = assay: Antibacterial activity against Pseudomonas aeruginosa ATCC 27853 at 400 ug/disc after 18 hrs by disc diffusion method; type: functional, organism-based; summary of the method: as §3
Staphylococcus aureus [23] = assay: Antibacterial activity against methicillin-resistant Staphylococcus aureus clinical isolate 307/08 after 18 hrs by twofold serial agar dilution technique; type: functional; conditions: clinical isolate 307/08, 18 h; summary of the method: as §1
Staphylococcus aureus [24] = assay: Antibacterial activity against Staphylococcus aureus ATCC 25923 after 18 hrs by twofold serial agar dilution technique; type: functional; conditions: ATCC 25923, 18 h; summary of the method: as §2
Staphylococcus aureus [25] = assay: Antibacterial activity against methicillin-resistant Staphylococcus aureus clinical isolate 309/08 after 18 hrs by twofold serial agar dilution technique; type: functional; conditions: clinical isolate 309/08, 18 h; summary of the method: as §1
[26] = system: Staphylococcus epidermidis; assay: Antibacterial activity against methicillin-resistant Staphylococcus epidermidis clinical isolate 340/09 after 18 hrs by twofold serial agar dilution technique; type: functional; conditions: clinical isolate 340/09, 18 h; summary of the method: as §1
Staphylococcus aureus [27] = assay: Antibacterial activity against methicillin-susceptible Staphylococcus aureus clinical isolate 267/08 after 18 hrs by twofold serial agar dilution technique; type: functional; conditions: clinical isolate 267/08, 18 h; summary of the method: as §1
Bacillus cereus = assay: Antibacterial activity against Bacillus cereus ATCC 11778 at 400 ug/disc after 18 hrs by disc diffusion method; type: functional; conditions: ATCC 11778, 18 h, read-out: DIZ; summary of the method: as §3
Staphylococcus aureus [28] = assay: Antibacterial activity against methicillin-resistant Staphylococcus aureus clinical isolate 306/08 after 18 hrs by twofold serial agar dilution technique; type: functional; conditions: clinical isolate 306/08, 18 h; summary of the method: as §1
Bacillus subtilis = assay: Antibacterial activity against Bacillus subtilis ATCC 6633 after 18 hrs by twofold serial agar dilution technique; type: functional; conditions: ATCC 6633, 18 h
Staphylococcus aureus [29] = assay: Antibacterial activity against methicillin-susceptible Staphylococcus aureus clinical isolate 268/08 after 18 hrs by twofold serial agar dilution technique; type: functional; conditions: clinical isolate 268/08, 18 h; summary of the method: as §1
Staphylococcus aureus [30] = assay: Antibacterial activity against methicillin-resistant Staphylococcus aureus clinical isolate 277/08 after 18 hrs by twofold serial agar dilution technique; type: functional; conditions: clinical isolate 277/08, 18 h; summary of the method: as §1
Staphylococcus aureus [31] = assay: Antibacterial activity against Staphylococcus aureus NCTC 4163 at 400 ug/disc after 18 hrs by disc diffusion method; type: functional; summary of the method: as §3
Staphylococcus aureus [32] = assay: Antibacterial activity against methicillin-susceptible Staphylococcus aureus clinical isolate 372/09 after 18 hrs by twofold serial agar dilution technique; type: functional; conditions: clinical isolate 372/09, 18 h; summary of the method: as §1

S=C(Nc1ccccc1)Nc1nc[nH]n1
MIC (Enterococcus hirae): 200 µg/mL (≈ 912 µM)
MIC [1]: 100 µg/mL (≈ 456 µM)
MIC [2]: 50 µg/mL (≈ 228 µM)
diameter of the inhibition zone (DIZ) (Staphylococcus aureus [3]): inactive
diameter of the inhibition zone (DIZ) (Pseudomonas aeruginosa [4]): inactive
MIC (Staphylococcus aureus [5]): 50 µg/mL (≈ 228 µM)
diameter of the inhibition zone (DIZ) (Escherichia coli [6]): inactive
MIC (Staphylococcus aureus [7]): 50 µg/mL (≈ 228 µM)
MIC (Staphylococcus aureus [8]): 50 µg/mL (≈ 228 µM)
MIC (Micrococcus luteus): 50 µg/mL (≈ 228 µM)
MIC (Staphylococcus aureus [9]): 50 µg/mL (≈ 228 µM)
MIC [10]: 50 µg/mL (≈ 228 µM)
diameter of the inhibition zone (DIZ) (Candida albicans [11]): inactive
MIC [12]: 100 µg/mL (≈ 456 µM)
MIC (Staphylococcus aureus [13]): 50 µg/mL (≈ 228 µM)
MIC (Staphylococcus aureus [14]): 100 µg/mL (≈ 456 µM)
diameter of the inhibition zone (DIZ) (Pseudomonas aeruginosa [15]): inactive
MIC (Staphylococcus aureus [16]): 100 µg/mL (≈ 456 µM)
diameter of the inhibition zone (DIZ) (Candida albicans [17]): inactive
diameter of the inhibition zone (DIZ) (Candida parapsilosis): inactive
MIC (Staphylococcus aureus [18]): 50 µg/mL (≈ 228 µM)
zone of inhibition at 400 µg/disc [19]: 12 mm
MIC [20]: 50 µg/mL (≈ 228 µM)
diameter of the inhibition zone (DIZ) (Escherichia coli [21]): inactive
diameter of the inhibition zone (DIZ) (Pseudomonas aeruginosa [22]): inactive
MIC (Staphylococcus aureus [23]): 50 µg/mL (≈ 228 µM)
MIC (Staphylococcus aureus [24]): 100 µg/mL (≈ 456 µM)
MIC (Staphylococcus aureus [25]): 50 µg/mL (≈ 228 µM)
MIC [26]: 50 µg/mL (≈ 228 µM)
MIC (Staphylococcus aureus [27]): 50 µg/mL (≈ 228 µM)
zone of inhibition at 400 µg/disc (Bacillus cereus): 12 mm
MIC (Staphylococcus aureus [28]): 50 µg/mL (≈ 228 µM)
MIC (Bacillus subtilis): 50 µg/mL (≈ 228 µM)
MIC (Staphylococcus aureus [29]): 50 µg/mL (≈ 228 µM)
MIC (Staphylococcus aureus [30]): 50 µg/mL (≈ 228 µM)
diameter of the inhibition zone (DIZ) (Staphylococcus aureus [31]): inactive
MIC (Staphylococcus aureus [32]): 50 µg/mL (≈ 228 µM)
